From PubChem
Sampled rows, rich in hits. Any-hit rate of the full collection: about 2.3%.
TRPC6 inh: inhibitors of mouse TRPC6 channel; Q61143; HEK293-TRPC6, membrane potential dye, ACh-evoked depolarization; hits give low values; B-score at 10 µM; 1.1% of 310,000 active; AID 2553;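 active = B-score under library mean minus 3 SD, initial fluorescence not abnormally high, positive integrated signal ratio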;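 also: B-score derived from integrated fluorescence ratio over the kinetic read; more negative B-score means stronger inhibition of depolarization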
TRPC4 PAM: TRPC4 (mouse) allosteric potentiation; HEK293 TRPC4beta/mu-opioid, DAMGO EC20, Fluo-4 Ca2+ flux; hits give high values; B-score at 10 µM; 0.42% of 310,000 active; Q9QUQ5;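 active = B-score of calcium response area above 5 SD of library B-scores, with initial fluorescence ratio within 5 SD of library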
Target sequence (Q9QUQ5 whole entry, looked up): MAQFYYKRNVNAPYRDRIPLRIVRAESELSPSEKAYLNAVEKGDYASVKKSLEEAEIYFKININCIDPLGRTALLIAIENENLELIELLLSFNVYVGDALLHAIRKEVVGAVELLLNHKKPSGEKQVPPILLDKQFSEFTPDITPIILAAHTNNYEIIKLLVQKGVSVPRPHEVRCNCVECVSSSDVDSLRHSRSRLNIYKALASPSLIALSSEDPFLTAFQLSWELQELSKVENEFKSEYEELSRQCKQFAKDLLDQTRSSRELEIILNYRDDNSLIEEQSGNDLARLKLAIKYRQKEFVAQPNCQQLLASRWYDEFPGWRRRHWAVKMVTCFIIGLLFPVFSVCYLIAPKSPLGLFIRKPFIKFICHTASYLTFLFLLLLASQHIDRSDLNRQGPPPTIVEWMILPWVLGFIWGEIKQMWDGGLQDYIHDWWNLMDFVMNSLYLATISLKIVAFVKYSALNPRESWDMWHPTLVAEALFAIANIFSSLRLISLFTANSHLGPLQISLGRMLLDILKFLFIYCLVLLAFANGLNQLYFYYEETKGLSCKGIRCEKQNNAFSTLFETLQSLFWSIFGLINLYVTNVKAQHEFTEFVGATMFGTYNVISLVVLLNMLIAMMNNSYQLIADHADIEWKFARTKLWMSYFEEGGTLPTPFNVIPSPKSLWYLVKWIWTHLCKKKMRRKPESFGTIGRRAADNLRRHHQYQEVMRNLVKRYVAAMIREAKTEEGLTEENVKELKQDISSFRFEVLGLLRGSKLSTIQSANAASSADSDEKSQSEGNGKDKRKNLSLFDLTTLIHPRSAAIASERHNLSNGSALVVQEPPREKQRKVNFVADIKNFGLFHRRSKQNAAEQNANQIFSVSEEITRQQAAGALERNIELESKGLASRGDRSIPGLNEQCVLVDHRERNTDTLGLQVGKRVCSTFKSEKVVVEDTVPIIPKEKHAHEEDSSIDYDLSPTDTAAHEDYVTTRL
TRPC4 agonist: activators of mouse TRPC4 channel. Q9QUQ5. HEK293 TRPC4beta/mu-opioid, Fluo4 calcium fluorescence; hits give high values. B-score at 10 µM. 0.49% of 310,000 active. AID 2237;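 active = B-score above 5 SD of library B-scores, and initial fluorescence ratio not above library mean plus 5 SD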;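 also: positive B-score marks a calcium rise read as TRPC4 activation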
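System – HEK293 cells stably co-expressing mouse TRPC4beta and mu-opioid receptor · Signal – Fluo4 calcium-sensitive dye fluorescence, kinetic, 1 Hz baseline · Benchmarks – buffer (low) and maximal DAMGO (high) · Read-out – B score of integrated fluorescence ratio per well · Incubation – dye loading 45 min room temperature, 110 s kinetic read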
TRPC6 act: activates the mouse TRPC6 cation channel. Q61143. HEK293-TRPC6 membrane potential dye fluorescence; hits give high values. B-score at 10 µM. 0.13% of 310,000 active;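 active = B-score of the integrated fluorescence ratio above library mean plus 3 SD, and starting fluorescence ratio within library mean plus 5 SD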;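 also: higher score means more depolarization so channel activation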
TRPC4 inh: inhibitors of mouse TRPC4 channel; Q9QUQ5; HEK293 TRPC4beta/mu-opioid, DAMGO-evoked Fluo4 calcium flux; hits give low values; B-score at 10 µM; 0.39% of 300,000 active; AID 2247;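 active = B-score over 3 SD under the library average, no early fluorescence shift, positive overall ratio signal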
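Signal: kinetic Fluo4 fluorescence imaging of calcium influx. Material: stable TRPC4beta/mu-opioid receptor HEK293 cells. Probe or stimulus: DAMGO in two steps, submaximal then maximal.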
TRPC4 spec 2: second check of whether TRPC6 inhibitors also affect mouse TRPC4; shares compounds with TRPC6 inh; HEK293 TRPC4/MOR, membrane potential dye fluorescence; channel activated by saturating DAMGO dose; inhibition, % at 10 µM; 42% of 920 active; AID 2776;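 active = compounds whose fluorescence signal differed from control wells by over 3 SD, either direction, in both duplicate plates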
TRPC4 spec: mouse TRPC4 off-target activity of TRPC6 inhibitors | shares compounds with TRPC6 inh | HEK293 TRPC4/mu-opioid, membrane potential fluorescence | activity change, negative = inhibition, % at 10 µM | 61% of 920 active;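 active = rise or fall in signal beyond 3 SD of buffer-only wells in both replicate plates, either sign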;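 also: integrated kinetic ratio of fluorescence range over baseline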
HEK293 MPD ctr 2-1: second counter-screen for TRPC6 inhibitors: parental HEK293 cells; signal change vs control, % at 10 µM; 31% of 920 active; parental HEK293 membrane potential dye fluorescence; maximal acetylcholine challenge after compound addition; AID 2779; shares compounds with TRPC6 inh;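 active = membrane potential signal moving either way by over 3 SD of the maximum-effect control, in both duplicate plates, meaning non-specific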
HEK293 MPD ctr-1: checks TRPC6 inhibitor effects in parental HEK293 cells; shares compounds with TRPC6 inh; parental HEK293 membrane potential dye fluorescence; membrane potential signal change, % at 10 µM; 60% of 920 active; AID 2780;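 active = membrane potential signal shifting up or down by more than 3 SD of buffer-only wells, on both duplicate plates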
HEK293 MPD ctr-2: counter-screen for TRPC6 modulators: effect in parental HEK293 cells. AID 488924. 51% of 2,400 active. membrane potential dye fluorescence. membrane potential signal change, % at 10 µM. shares compounds with TRPC6 inh;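 active = membrane potential signal moves up or down beyond 5 SD from buffer-only wells, on both duplicate plates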
HEK293 MPD ctr 2-2: second counter-screen for TRPC6 modulators: effect in parental HEK293 cells; shares compounds with TRPC6 inh; membrane potential dye fluorescence; after compound, maximal acetylcholine stimulation; inhibition, % at 10 µM; 14% of 2,400 active;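 active = membrane potential signal drops by more than 5 SD from the mean control signal, in both duplicate plates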
TRPC4 ctr mod: mouse TRPC4 off-target activity of TRPC6 modulators. percent change from control (negative = decrease, positive = increase), % at 10 µM. HEK293 TRPC4/mu-opioid, membrane potential fluorescence. 69% of 2,400 active. AID 488927. shares compounds with TRPC6 inh;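 active = membrane potential signal moved up or down beyond 5 SD of buffer control wells, in both duplicate plates, actives on both sides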
TRPC4 ctr inh 2: second selectivity test of TRPC6 modulators against mouse TRPC4; shares compounds with TRPC6 inh; HEK293 TRPC4/mu-opioid, membrane potential dye fluorescence; stimulated with maximal-effect DAMGO; inhibition, % at 10 µM; 55% of 2,400 active; AID 488928;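 active = drop in membrane potential signal beyond 5 SD of the control wells in both duplicate plates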;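 also: TRPC4 counter screen for TRPC6 hits run under conditions tuned for TRPC6 not TRPC4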
TRPC6 block conf: mouse TRPC6 inhibitor confirmation; AID 488960; shares compounds with TRPC6 inh; HEK293-TRPC6, membrane potential dye, ACh-evoked depolarization; 43% of 3,300 active; inhibition, % at 10 µM;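 active = fluorescence ratio falls more than 5 SD below the full-stimulation control mean, in both duplicate runs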;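 also: integrated fluorescence ratio of peak minus minimum over baseline after agonist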
TRPC6 act conf: mouse TRPC6 activator confirmation; HEK293-TRPC6 membrane potential dye fluorescence, FDSS; activation, % at 10 µM; shares compounds with TRPC6 inh; 11% of 2,800 active;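 active = ratio signal rise beyond 5 SD above unstimulated control wells' mean, seen in both duplicate runs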
A number is an active result; . = inactive; / = no result shown.

SMILES | TRPC6 inh | TRPC4 PAM | TRPC4 agonist | TRPC6 act | TRPC4 inh | HEK293 MPD ctr-2 | HEK293 MPD ctr 2-2 | TRPC4 ctr mod | TRPC4 ctr inh 2 | TRPC6 block conf | TRPC6 act conf | others
Cc1cc(C)nc(N/N=C/c2cc(Br)ccc2O)n1 | . | . | . | . | . | / | / | / | / | / | /
CCOC(=O)[C@@H]1[C@H]2COc3ccc(Br)cc3[C@H]2N2C(=O)N(c3cccc(F)c3)C(=O)[C@]12C | . | . | . | . | . | / | / | / | / | / | /
CCC1CCCCN1C(=O)CCC(=O)Nc1nnc(C(F)(F)F)s1 (stereo not drawn) | . | . | . | . | . | / | / | / | / | / | /
CCn1cnc2cc(NCc3ccc(Br)cc3)ccc21 | -5 | . | . | . | . | . | . | . | 40% | 40% | .
CCCN1CCN(c2nc(-c3cccs3)nc3ccccc23)CC1 | -6.1 | . | . | . | . | -64% | . | -15% | 52% | . | .
O=C(c1cccc(Cl)c1)N1CCN(C2CCCCCC2)CC1 | -5.68 | . | . | . | . | 171.0% | . | 35.5% | . | 66.0% | /
O=C(c1ccc(F)cc1)N1CCN(c2cc(N3CCCCC3)c(F)cc2[N+](=O)[O-])CC1 | -10 | . | . | . | / | / | / | / | / | . | . | TRPC4 spec 2=.;TRPC4 spec=.;HEK293 MPD ctr 2-1=.;HEK293 MPD ctr-1=.
Oc1ccccc1Nc1nc(NCC2CCCO2)c2ccccc2n1 (stereo not drawn) | -14.7 | . | . | . | . | / | / | / | / | 74.6% | . | TRPC4 spec 2=28.5%;TRPC4 spec=-22.0%;HEK293 MPD ctr 2-1=.;HEK293 MPD ctr-1=-273.0%
CCN1CCN(CCOc2ccc(Br)cc2C)CC1 | . | . | . | . | . | / | / | / | / | / | /
Cc1cc2sc3nc(=O)n(-c4ccccc4)c(=O)n3c2cc1C | . | . | . | . | . | / | / | / | / | / | /
CCNc1c2c(nc3ccccc13)CC(C)(C)CC2=O | -7.8 | . | . | . | . | / | / | / | / | . | . | TRPC4 spec 2=65%;TRPC4 spec=.;HEK293 MPD ctr 2-1=.;HEK293 MPD ctr-1=-138%
O=C(Nc1cccnc1Cl)c1cccs1 | -5.1 | . | . | . | . | . | . | . | . | . | .
O=C(NCc1cccnc1)[C@@H]1CC=C[C@@H]2CCN(Cc3ccccc3)C(=O)[C@@H]21 | . | . | . | . | . | / | / | / | / | / | /
O=C(C1COc2ccccc2O1)N1CCN(c2nc3c(F)cc(F)cc3s2)CC1 (stereo not drawn) | -8.54 | . | . | . | . | / | / | / | / | . | . | TRPC4 spec 2=.;TRPC4 spec=.;HEK293 MPD ctr 2-1=.;HEK293 MPD ctr-1=.
CCC(=O)N1CCc2cc(S(=O)(=O)NCCC(=O)NC3CCCCCC3)ccc21 | . | . | . | . | . | / | / | / | / | / | /
CCN(CC)CCCN(C(=O)c1cccs1)c1nc(-c2ccc(OC)cc2)cs1 | . | . | . | . | . | / | / | / | / | / | /
COC(=O)c1ccccc1NC(=O)CN1CCN(Cc2ccccc2)CC1 | . | . | . | 15 | . | 384% | . | 60% | 40% | . | 142%
CCOC(=O)C1=NN(c2ccc(Cl)cc2)C(=O)C1 | . | . | . | . | . | / | / | / | / | / | /
Cc1ccc(OCC(=O)NCCS(=O)(=O)N2CCN(c3ccccc3)CC2)cc1 | . | . | . | . | . | / | / | / | / | / | /
Cc1cccc(NC(=O)CN(C)S(=O)(=O)c2cccc3nsnc23)c1C | -5.5 | . | . | . | . | . | . | 16% | 28% | . | .
COc1ccc(Cl)cc1NC(=O)C(C)N1CCN(c2ccccn2)CC1 (stereo not drawn) | . | . | . | . | . | / | / | / | / | / | /
COc1ccc(C)cc1NC(=O)Cn1c(=O)oc2ccccc21 | . | . | . | . | . | / | / | / | / | / | /
Cc1ccn(CC(=O)NC2CCCN(Cc3ccc(CC(C)C)cc3)C2)n1 (stereo not drawn) | -5.8 | . | 145 | . | . | 112% | . | 38% | . | . | /
Cc1ccc(C(=O)COC(=O)COc2ccccc2C)cc1 | . | . | . | . | . | / | / | / | / | / | /
CCN(CC)CCNC(=O)c1ccc(NC(=O)c2ccc(Cl)c(S(=O)(=O)N3CCCCCC3)c2)cc1 | -6 | . | . | . | . | 113.0% | 75.5% | 11.5% | . | 42.5% | /
SMILES | TRPC6 inh | TRPC4 PAM | TRPC4 agonist | TRPC6 act | TRPC4 inh | HEK293 MPD ctr-2 | HEK293 MPD ctr 2-2 | TRPC4 ctr mod | TRPC4 ctr inh 2 | TRPC6 block conf | TRPC6 act conf | others
Cc1cccc(C)c1NC(=O)CNC(=O)CCC(=O)N1CCOCC1 | . | . | . | . | . | / | / | / | / | / | /
Cc1nn(C)c(Cl)c1CN1CCCC(CCC(=O)NCc2ccccc2F)C1 (stereo not drawn) | . | . | . | . | . | / | / | / | / | / | /
CCN(CC)c1ccc(CNc2nc3ccccc3n2CCN2CCCCC2)cc1 | -5.9 | . | 119 | . | . | . | . | 32% | 97% | 52% | .
CN(CCC#N)C(=O)COC(=O)c1ccc(CNS(=O)(=O)c2ccc(F)c(Cl)c2)cc1 | . | . | . | . | . | / | / | / | / | / | /
CC(C)(C)c1ccc(/C=N/NC(=S)NCc2ccccc2)cc1 | . | . | . | . | . | / | / | / | / | / | /
Cc1ccc(S(=O)(=O)Nc2ccc(C(=O)N3CCCC3)cc2)cc1 | . | . | . | . | . | / | / | / | / | / | /
CC(=O)Nc1ccc(NS(=O)(=O)c2ccccc2)cc1 | . | . | . | . | . | / | / | / | / | / | /
O=[N+]([O-])C1=CC=C2C(=NC3(CCCCC3)N2O)C1=NC1CCCCC1 | . | . | . | . | . | / | / | / | / | / | /
NCCCCCc1nnc(SCc2ccccc2Cl)o1 | -6.4 | . | . | . | . | . | . | 16% | . | . | /
CCOC(=O)N1CCN(S(=O)(=O)c2ccc(OCC)c(C)c2)CC1 | -9.9 | . | . | 12 | . | . | . | 18% | . | 74% | 128%
CCCc1cc(-c2[nH]ncc2-c2ccc3c(c2)OCCCO3)c(O)cc1O | -8 | . | . | . | . | / | / | / | / | 63% | . | TRPC4 spec 2=.;TRPC4 spec=.;HEK293 MPD ctr 2-1=208%;HEK293 MPD ctr-1=.
